pIC50: −log10 of the molar value. Blank lines part the entries; values can stand above or below the compound they belong to.
Tests used:
[1] = target: T1, Protein mono-ADP-ribosyltransferase PARP10 (Homo sapiens, UniProt Q53GL7); test: Inhibition of human PARP10 catalytic domain assessed as reduction in MARylation of His6-tagged SRPK2 substrate after 60 mins in presence of NAD+ by chemifluorescence assay
T1 sequence (Q53GL7 whole entry): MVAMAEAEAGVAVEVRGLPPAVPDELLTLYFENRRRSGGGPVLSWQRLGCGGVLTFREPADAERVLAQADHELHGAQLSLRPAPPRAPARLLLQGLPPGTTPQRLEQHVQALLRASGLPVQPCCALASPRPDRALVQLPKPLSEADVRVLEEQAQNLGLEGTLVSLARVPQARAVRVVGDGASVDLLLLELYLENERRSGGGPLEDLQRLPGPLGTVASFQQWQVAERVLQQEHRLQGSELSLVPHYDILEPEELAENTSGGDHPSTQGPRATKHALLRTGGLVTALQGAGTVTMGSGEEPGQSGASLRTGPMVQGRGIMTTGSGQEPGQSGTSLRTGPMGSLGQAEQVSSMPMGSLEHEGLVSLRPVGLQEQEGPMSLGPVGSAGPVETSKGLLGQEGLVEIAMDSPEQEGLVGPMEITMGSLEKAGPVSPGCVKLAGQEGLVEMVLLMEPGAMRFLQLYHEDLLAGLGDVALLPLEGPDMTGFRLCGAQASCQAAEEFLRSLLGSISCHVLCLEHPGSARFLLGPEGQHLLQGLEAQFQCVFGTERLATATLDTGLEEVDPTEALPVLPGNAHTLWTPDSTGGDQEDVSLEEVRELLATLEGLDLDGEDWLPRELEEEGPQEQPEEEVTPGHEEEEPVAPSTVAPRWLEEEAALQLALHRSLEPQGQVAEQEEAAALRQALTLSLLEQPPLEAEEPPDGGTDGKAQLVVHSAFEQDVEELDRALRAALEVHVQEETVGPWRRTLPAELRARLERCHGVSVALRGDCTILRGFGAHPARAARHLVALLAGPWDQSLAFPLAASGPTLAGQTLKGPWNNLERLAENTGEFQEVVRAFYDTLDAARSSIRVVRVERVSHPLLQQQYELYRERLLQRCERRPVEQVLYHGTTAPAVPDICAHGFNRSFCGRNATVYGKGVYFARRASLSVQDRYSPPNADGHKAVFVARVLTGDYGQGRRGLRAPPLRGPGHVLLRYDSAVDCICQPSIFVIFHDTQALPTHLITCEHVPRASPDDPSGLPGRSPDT

[2] = target: Protein mono-ADP-ribosyltransferase PARP4 (Homo sapiens, UniProt Q9UKK3); test: Inhibition of human PARP4 BRCT-catalytic domain (1 to 572 residues) assessed as reduction in MARylation of SRPK2 substrate after 60 mins in presence of 6-a-NAD+ by chemifluorescence assay
Procedure, shortened: (§1)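 Recombinant enzyme was tested in a 96-well plate assay that monitors MARylation of the substrate SRPK2 with the clickable 6-a-NAD+.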

[3] = Inhibition of GFP-tagged human PARP6 short isoform expressed in HEK293T cells assessed as reduction in auto-MARylation after 60 mins in presence of 6-a-NAD+ by chemiluminescent immunoprecipitation assay; type: cell-based
[4] = Inhibition of GFP-tagged human PARP6 long isoform expressed in HEK293T cells assessed as reduction in auto-MARylation after 60 mins in presence of 6-a-NAD+ by chemiluminescent immunoprecipitation assay; type: cell-based
[5] = target: T2, Protein mono-ADP-ribosyltransferase TIPARP (Homo sapiens, UniProt Q7Z3E1); test: Inhibition of human PARP7 assessed as reduction in MARylation of SRPK2 substrate after 60 mins in presence of 6-a-NAD+ by chemifluorescence assay; procedure, shortened: as §1
T2 sequence (Q7Z3E1 whole entry): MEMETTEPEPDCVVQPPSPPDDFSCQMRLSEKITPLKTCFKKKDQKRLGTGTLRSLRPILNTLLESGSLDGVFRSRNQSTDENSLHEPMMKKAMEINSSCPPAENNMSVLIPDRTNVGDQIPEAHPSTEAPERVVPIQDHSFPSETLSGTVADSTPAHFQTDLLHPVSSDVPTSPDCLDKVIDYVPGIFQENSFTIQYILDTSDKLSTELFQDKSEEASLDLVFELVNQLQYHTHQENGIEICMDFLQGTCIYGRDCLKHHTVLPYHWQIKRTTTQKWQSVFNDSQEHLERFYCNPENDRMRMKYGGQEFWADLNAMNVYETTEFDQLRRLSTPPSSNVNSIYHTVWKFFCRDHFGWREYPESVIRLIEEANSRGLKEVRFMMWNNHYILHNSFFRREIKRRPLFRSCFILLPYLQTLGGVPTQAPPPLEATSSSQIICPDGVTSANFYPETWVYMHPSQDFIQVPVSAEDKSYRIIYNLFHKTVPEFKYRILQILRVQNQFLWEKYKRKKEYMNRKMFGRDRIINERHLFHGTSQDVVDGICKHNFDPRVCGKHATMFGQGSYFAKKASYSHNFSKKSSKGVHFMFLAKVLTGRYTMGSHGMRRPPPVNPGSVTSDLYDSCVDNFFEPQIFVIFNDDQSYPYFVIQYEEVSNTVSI

[6] = target: T3, Protein mono-ADP-ribosyltransferase PARP16 (Homo sapiens, UniProt Q8N5Y8); test: Inhibition of human transmembrane domain deficient His-SUMO-tagged PARP16 expressed in Escherichia coli BL21 assessed as reduction in MARylation of His6-tagged SRPK2 substrate after 60 mins in presence of 6-a-NAD+ by chemifluorescence assay; procedure, shortened: as §1
T3 sequence (Q8N5Y8 whole entry): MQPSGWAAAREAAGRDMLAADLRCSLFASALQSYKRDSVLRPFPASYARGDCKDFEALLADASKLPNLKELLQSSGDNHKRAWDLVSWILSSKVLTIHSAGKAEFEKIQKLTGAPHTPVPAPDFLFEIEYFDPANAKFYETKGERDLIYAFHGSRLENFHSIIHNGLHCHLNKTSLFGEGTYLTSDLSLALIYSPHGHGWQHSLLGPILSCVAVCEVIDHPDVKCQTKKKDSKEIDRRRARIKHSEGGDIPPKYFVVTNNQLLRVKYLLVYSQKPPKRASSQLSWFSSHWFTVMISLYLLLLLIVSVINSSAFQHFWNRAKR

Homo sapiens [7] = species: Homo sapiens; test: Selectivity ratio of IC50 for full length human PARP1 to IC50 for human PARP10 catalytic domain
Procedure, shortened: (§2)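 Selectivity ratio is the IC50 for the given PARP divided by the IC50 for PARP10 catalytic domain. IC50s came from the 6-a-NAD+ SRPK2 plate assay or, for cell-expressed PARPs, the immunoprecipitation auto-MARylation assay.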

Homo sapiens [8] = species: Homo sapiens; test: Selectivity ratio of IC50 for full length human PARP2 to IC50 for human PARP10 catalytic domain; procedure, shortened: as §2
Homo sapiens [9] = species: Homo sapiens; test: Selectivity ratio of IC50 for full length human PARP3 to IC50 for human PARP10 catalytic domain; procedure, shortened: as §2
Homo sapiens [10] = species: Homo sapiens; test: Selectivity ratio of IC50 for human PARP4 BRCT-catalytic domain (1 to 572 residues) to IC50 for human PARP10 catalytic domain; procedure, shortened: as §2
Homo sapiens [11] = species: Homo sapiens; test: Selectivity ratio of IC50 for human PARP5B catalytic domain (1 to 572 residues) to IC50 for human PARP10 catalytic domain; procedure, shortened: as §2
Homo sapiens [12] = species: Homo sapiens; test: Selectivity ratio of IC50 for GFP-tagged human PARP6 short isoform expressed in HEK293T cells to IC50 for human PARP10 catalytic domain; type: cell-based; procedure, shortened: as §2
Homo sapiens [13] = species: Homo sapiens; test: Selectivity ratio of IC50 for GFP-tagged human PARP6 long isoform expressed in HEK293T cells to IC50 for human PARP10 catalytic domain; type: cell-based; procedure, shortened: as §2
Homo sapiens [14] = species: Homo sapiens; test: Selectivity ratio of IC50 for human PARP7 to IC50 for human PARP10 catalytic domain; procedure, shortened: as §2
Homo sapiens [15] = species: Homo sapiens; test: Selectivity ratio of IC50 for GFP-tagged human PARP8 expressed in HEK293T cells to IC50 for human PARP10 catalytic domain; type: cell-based; procedure, shortened: as §2
Homo sapiens [16] = species: Homo sapiens; test: Selectivity ratio of IC50 for GFP-tagged human PARP12 expressed in HEK293T cells to IC50 for human PARP10 catalytic domain; type: cell-based; procedure, shortened: as §2
Homo sapiens [17] = species: Homo sapiens; test: Selectivity ratio of IC50 for human PARP14 catalytic-WWE domain (1459 to 1801 residues) expressed in Escherichia coli BL21 to IC50 for human PARP10 catalytic domain; procedure, shortened: as §2
Homo sapiens [18] = species: Homo sapiens; test: Selectivity ratio of IC50 for human PARP15 catalytic domain to IC50 for human PARP10 catalytic domain; procedure, shortened: as §2
Homo sapiens [19] = species: Homo sapiens; test: Selectivity ratio of IC50 for human transmembrane domain deficient His-SUMO-tagged PARP16 expressed in Escherichia coli BL21 to IC50 for human PARP10 catalytic domain; procedure, shortened: as §2
[20] = target: T4, Protein mono-ADP-ribosyltransferase PARP10 (Homo sapiens) (UniProt Q53GL7); test: Inhibition of human PARP10 catalytic domain assessed as reduction in auto-MARylation at 30 uM after 60 mins in presence of 6-a-NAD+ by chemiluminescent immunoprecipitation assay relative to control
T4 sequence (whole entry): T1 sequence (Q53GL7 whole entry)

[21] = target: T4, Protein mono-ADP-ribosyltransferase PARP10 (Homo sapiens); test: Inhibition of GFP-tagged human PARP10 expressed in HEK293T cells assessed as reduction in auto-MARylation after 3 hrs by Western blot analysis; type: cell-based
Procedure, shortened: (§3)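 HEK293T cells transfected with GFP-PARP10 and treated with compound at 1−100 μM for 3 h. A Western blot using an ADP-ribose binding reagent detected PARP10 auto-MARylation and PARP10-mediated MARylation of high molecular weight targets.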

[22] = target: T4, Protein mono-ADP-ribosyltransferase PARP10 (Homo sapiens); test: Inhibition of GFP-tagged human PARP10 expressed in HEK293T cells assessed as reduction in high molecular weight target protein MARylation after 3 hrs by Western blot analysis; type: cell-based; procedure, shortened: as §3
[23] = Aqueous solubility of the compound; type: physicochemical; details: buffer

Chain of Protein mono-ADP-ribosyltransferase PARP4 (Q9UKK3 whole entry, the tested form may be a part): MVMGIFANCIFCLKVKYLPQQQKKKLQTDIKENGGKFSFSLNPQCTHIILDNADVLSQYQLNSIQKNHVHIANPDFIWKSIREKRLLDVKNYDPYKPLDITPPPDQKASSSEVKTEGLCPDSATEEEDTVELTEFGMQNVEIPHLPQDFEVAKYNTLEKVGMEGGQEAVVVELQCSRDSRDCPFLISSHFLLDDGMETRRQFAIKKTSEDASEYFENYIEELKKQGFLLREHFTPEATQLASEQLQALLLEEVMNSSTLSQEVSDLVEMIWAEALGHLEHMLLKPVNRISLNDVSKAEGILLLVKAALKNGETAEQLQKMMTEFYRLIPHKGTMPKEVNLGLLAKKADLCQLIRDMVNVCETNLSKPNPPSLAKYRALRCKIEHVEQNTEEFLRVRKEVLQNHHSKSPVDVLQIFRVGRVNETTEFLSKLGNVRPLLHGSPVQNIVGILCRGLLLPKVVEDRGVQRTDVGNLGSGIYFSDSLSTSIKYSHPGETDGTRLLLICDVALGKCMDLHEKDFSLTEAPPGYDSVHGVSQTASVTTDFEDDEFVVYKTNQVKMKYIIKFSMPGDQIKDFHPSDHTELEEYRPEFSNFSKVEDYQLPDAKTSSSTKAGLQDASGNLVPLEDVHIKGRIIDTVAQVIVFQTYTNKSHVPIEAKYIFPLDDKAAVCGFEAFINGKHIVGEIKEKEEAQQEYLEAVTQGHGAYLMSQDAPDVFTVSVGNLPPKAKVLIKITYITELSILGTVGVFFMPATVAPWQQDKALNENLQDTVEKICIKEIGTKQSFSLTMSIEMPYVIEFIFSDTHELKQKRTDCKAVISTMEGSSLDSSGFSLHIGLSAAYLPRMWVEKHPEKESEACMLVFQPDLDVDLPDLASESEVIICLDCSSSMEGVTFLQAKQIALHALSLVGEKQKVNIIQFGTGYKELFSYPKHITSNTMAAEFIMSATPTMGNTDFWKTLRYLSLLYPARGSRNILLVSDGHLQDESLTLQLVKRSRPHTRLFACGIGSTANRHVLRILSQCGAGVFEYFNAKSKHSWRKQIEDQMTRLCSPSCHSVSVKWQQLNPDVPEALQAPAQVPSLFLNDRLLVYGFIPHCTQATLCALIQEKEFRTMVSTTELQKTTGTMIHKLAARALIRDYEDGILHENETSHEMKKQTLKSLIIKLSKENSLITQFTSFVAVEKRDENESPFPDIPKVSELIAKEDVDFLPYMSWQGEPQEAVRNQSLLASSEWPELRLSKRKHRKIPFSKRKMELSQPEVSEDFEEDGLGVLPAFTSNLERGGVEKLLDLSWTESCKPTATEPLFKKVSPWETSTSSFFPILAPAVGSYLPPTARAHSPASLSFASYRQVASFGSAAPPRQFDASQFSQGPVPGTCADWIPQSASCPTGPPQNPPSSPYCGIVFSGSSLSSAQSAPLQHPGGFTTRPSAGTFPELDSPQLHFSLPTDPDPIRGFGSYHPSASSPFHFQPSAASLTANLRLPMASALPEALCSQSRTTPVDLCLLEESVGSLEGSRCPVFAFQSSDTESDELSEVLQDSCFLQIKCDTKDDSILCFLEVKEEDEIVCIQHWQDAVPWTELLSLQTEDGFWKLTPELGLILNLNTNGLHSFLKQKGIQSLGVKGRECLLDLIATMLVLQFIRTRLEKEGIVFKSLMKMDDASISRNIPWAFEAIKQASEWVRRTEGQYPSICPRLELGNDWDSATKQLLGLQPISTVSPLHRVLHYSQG

pIC50 [1]: 5.57
SMILES: Cc1c(-c2cncc(C(F)(F)F)c2)ccc2c1CCNC2=O

SMILES: Cc1c(-c2cnc3[nH]ccc3c2)ccc2c1CCNC2=O
pIC50 [1]: 6.15

pIC50 [1]: 5.74 | pIC50 [2]: < 4.00 | pIC50 [3]: < 4.52 | pIC50 [4]: < 4.52 | pIC50 [5]: 4.72 | pIC50 [6]: 5.17 | Ratio IC50 (Homo sapiens [7]): > 37 | Ratio IC50 (Homo sapiens [8]): > 37 | Ratio IC50 (Homo sapiens [9]): > 37 | Ratio IC50 (Homo sapiens [10]): > 37 | Ratio IC50 (Homo sapiens [11]): > 37 | Ratio IC50 (Homo sapiens [14]): 7 | Ratio IC50 (Homo sapiens [17]): 22 | Ratio IC50 (Homo sapiens [18]): 23 | Ratio IC50 (Homo sapiens [19]): 2.5 | inhibition [20]: 80% | inhibition [21]: Dose-dependent effect | inhibition [22]: Dose-dependent effect
SMILES: Cc1c(-c2ccnc(C(F)(F)F)c2)ccc2c1CCNC2=O
Ratio IC50 (Homo sapiens [12]): > 10 | Ratio IC50 (Homo sapiens [13]): > 10 | Ratio IC50 (Homo sapiens [15]): > 10 | Ratio IC50 (Homo sapiens [16]): > 10

SMILES: Cc1c(-c2ccccc2)ccc2c1CCNC2=O
pIC50 [1]: 5.80 | solubility [23]: Insoluble

SMILES: O=C1NCCc2c1cccc2-c1ccccc1
pIC50 [1]: 4.46

SMILES: O=C1NCCc2cc(Br)ccc21
pIC50 [1]: 4.77

SMILES: O=C1NCCc2cc(-c3cccc(F)c3)ccc21
pIC50 [1]: 5.85

SMILES: Cc1c(-c2cccnc2)ccc2c1CCNC2=O
pIC50 [1]: 5.60

pIC50 [1]: < 4.30
SMILES: O=C1NCCc2cc(Cc3ccccc3)ccc21

pIC50 [1]: 5.66
SMILES: Cc1c(-c2cncc(F)c2)ccc2c1CCNC2=O

SMILES: Cc1c(-c2ccc3[nH]ccc3c2)ccc2c1CCNC2=O
pIC50 [1]: 5.96

SMILES: Cc1ccc2c(c1)CCNC2=O
pIC50 [1]: 4.48

pIC50 [1]: 5.80
SMILES: CC(=O)c1cccc(-c2ccc3c(c2)CCNC3=O)c1
